# Results published in the RNAGym collection of RNA variant scans (doi:10.1101/gad.245936.114).
# This sample holds only a part of the variants without activity.
# B1: tRNA (parent)
# chain: CUCUCGGUAGCCAAGUUGGUUUAAGGCGCAAGACUUUAAUUUAUCACUACGAAAUCUUGAGAUCGGGCGUUCGACUCGCCCCCGGGAGAUUUUUUCCUCGAGCAA
# Variants of: B1
# Assay: nonsense suppression (GFP-seq) (ratio to wild type); higher = more function; SUP4oc tRNA, yeast GFP reporter sort-seq
# In short: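 Nonsense suppression (GFPSEQ) is the median GFP/RFP ratio of each sorting bin, weighted by the variant's estimated share of cells in that bin and expressed relative to the unmutated parent tRNA. Yeast strains carried genome-integrated variants of an ochre-suppressor tRNA from a library with ~3% random mutations, plus a galactose-driven GFP ochre reporter and RFP, and were grown in raffinose/galactose medium containing 80 mg/L adenine. Cells were sorted into GFP/RFP bins, each bin was Illumina-sequenced (phred ≥30), and variants were kept only with ≥100 reads and ≥30 cells.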
row,Variant,nonsense suppression
1,A9C C75A,0.938
2,G10A G32C,≤ 0.026
3,G10U U21C A74U,≤ 0.026
4,A9U U20G,0.12
5,C11A A54C G59A U71C C80A G88C,≤ 0.026
6,U8A A9G,0.0277
7,A9U G66A,0.0305
8,A9G U21C A60U,≤ 0.026
9,A9G U76G C80G,≤ 0.026
10,G10U C77G,≤ 0.026
11,A9G G15U,0.0374
12,A9G G15C,0.173
13,G10A C27U,≤ 0.026
14,A9U A33G,0.0334
15,G10A U70C G78C A89C,≤ 0.026
16,A9U A74U,0.106
17,A9U A74G,0.0977
18,G10A A24C G85U,≤ 0.026
19,G10A U21G G67C C79A,≤ 0.026
20,G10U C27A G85A,0.159
21,A9C G73A,0.215

row,Variant,nonsense suppression
1,A9G U17C U22C,0.133
2,A9U C11G C68A,≤ 0.026
3,A9U A13U,0.819
4,C11A A13G,≤ 0.026
5,A9U U57G G65C,≤ 0.026
6,A9C U20C C75A,0.566
7,U8A A13U G19A A62G G67A U71C,≤ 0.026
8,A9C G69A,≤ 0.026
9,U8A G85U,0.071
10,A9C C75A G88A,≤ 0.026
11,U8A U57C G85U,≤ 0.026
12,A9U G28A C75U,0.0978
13,U8A U57C,≤ 0.026
14,G10U A31G,≤ 0.026
15,G10C C79U,≤ 0.026
16,U8G C29G G84A,≤ 0.026
17,G7U G19U,≤ 0.026
18,A9C U21C A24U U63A G69U,≤ 0.026
19,G10C U21A,≤ 0.026
20,U8C U63A,0.0619
21,A9U G10A,0.0292

row,Variant,nonsense suppression
1,G7U U58G C80G,≤ 0.026
2,U8A G26C A31U U55A U71A,≤ 0.026
3,U8G G26A C56U C64G G66U G78U A89U,≤ 0.026
4,G10U G85C,≤ 0.026
5,A9G U20G C75G,0.831
6,A9G A13U A74C,≤ 0.026
7,G10C A54U,≤ 0.026
8,A9G U55C,0.245
9,U8C G85U,0.0537
10,A9G A24G,0.0517
11,G10C G19U C64G,≤ 0.026
12,A9G G84U,0.0539
13,A9G G84A,0.0699
14,A9U G85C,0.0283
15,G10A G28C G61C,≤ 0.026
16,G10A C56U G73A,≤ 0.026
17,A9C A54U,1.21
18,A9C A31G C68G G86A,≤ 0.026
19,A9G C27U,0.0421
20,A9G C27G,≤ 0.026
21,G10A A60U C68A,≤ 0.026

row,Variant,nonsense suppression
1,A9U C12G U35G C72A,≤ 0.026
2,A9U C64U,0.0349
3,A9G U22A,0.212
4,A9G U22G,0.254
5,A9G U22C,0.323
6,G7U U21G A23U C79G,≤ 0.026
7,G7U C11U C56G,≤ 0.026
8,U8C U21A,≤ 0.026
9,U8C U21G,0.0903
10,C11A A30G,0.0331
11,U8G C27U,≤ 0.026
12,A9C C12U,0.186
13,G10U C34G U63A C81U,≤ 0.026
14,A9C U21C A62C C77A,≤ 0.026
15,A9G G61A A87G,0.188
16,A9C U63C,0.202
17,A9C U63G,0.0362
18,U8G U57C,≤ 0.026
19,G10U C27A,0.119
20,A9C C11A C75A,≤ 0.026
21,A9U G78A,0.0365
